Results taken from ChEMBL document CHEMBL1126758, “Synthesis and structure-activity studies of a series of spirooxazolidine-2,4-diones: 4-oxa analogues of the muscarinic agonist 2-ethyl-8-methyl-2,8-diazaspiro[4.5]decane-1,3-dione” (J Med Chem, 1993).
Where a chain is given by its changes, count along the chain named.

Key:
[1] = Minimum dose required for subcutaneous administration to improve scopolamine-induced impairment of passive avoidance task in mouse(anti-amnesic effect)
[2] = target: T1, Muscarinic acetylcholine receptor M1 (Rattus norvegicus, UniProt P08482); assay: Displacement of [3H]pirenzepine from rat cortex membrane expressing muscarinic M1 receptor
T1 sequence (P08482 whole entry): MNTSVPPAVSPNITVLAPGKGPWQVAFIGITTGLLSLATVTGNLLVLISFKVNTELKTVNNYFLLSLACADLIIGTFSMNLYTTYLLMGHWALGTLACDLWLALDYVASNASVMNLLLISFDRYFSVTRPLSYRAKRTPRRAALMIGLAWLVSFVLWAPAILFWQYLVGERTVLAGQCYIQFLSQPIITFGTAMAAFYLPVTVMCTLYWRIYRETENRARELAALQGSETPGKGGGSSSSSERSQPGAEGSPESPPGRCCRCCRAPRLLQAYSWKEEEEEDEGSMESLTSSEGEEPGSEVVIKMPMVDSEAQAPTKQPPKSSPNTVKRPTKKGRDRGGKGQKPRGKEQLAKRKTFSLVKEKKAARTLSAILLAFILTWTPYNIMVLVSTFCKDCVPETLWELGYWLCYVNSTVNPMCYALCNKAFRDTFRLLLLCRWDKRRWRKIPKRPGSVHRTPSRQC
Summary of the method: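 M1 binding: male Wistar rat cerebral cortex membranes were resuspended in 8.3 mM Tris-HCl with 1.25 mM MnCl2, pH 7.4. Membranes (250 μg protein) were incubated with about 1.0 nM [3H]pirenzepine for 60 min at 25 °C. Atropine 10 μM defined nonspecific binding. Bound radioactivity was collected by filtration and counted by scintillation. IC50 came from logit-log analysis, converted by Cheng-Prusoff to Ki; single experiment in triplicate.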

[3] = target: T2, Muscarinic acetylcholine receptor M1 (Rattus norvegicus) (UniProt P08482); assay: Compound was tested for percent inhibition against displacement of [3H]pirenzepine from rat cortex membrane expressing muscarinic M1 receptor at 10^-6 M
T2 sequence (whole entry): T1 sequence (P08482 whole entry)

Mus musculus [4] = assay: Dose sc producing more than 30 mg of saliva as a total amount was determined in vivo in mice; format: functional
Summary of the method: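 Male ICR mice given test compound subcutaneously. Saliva collected at 15 and 45 min after dosing. ED30mg is the dose giving more than 30 mg total saliva. Start at 30 mg/kg, then lower each dose to one-third of the previous until the criterion fails. 3-6 mice per dose group.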

[5] = target: T3, Muscarinic acetylcholine receptor M2 (Mus musculus) (UniProt Q9ERZ4); assay: In vivo muscarinic effect of […] hypothermia against central M2 receptor in mice at dose under 30 mg/kg sc (2 degree Celsius); format: functional, organism-based; design: dose 30 mg/kg
T3 sequence (whole entry): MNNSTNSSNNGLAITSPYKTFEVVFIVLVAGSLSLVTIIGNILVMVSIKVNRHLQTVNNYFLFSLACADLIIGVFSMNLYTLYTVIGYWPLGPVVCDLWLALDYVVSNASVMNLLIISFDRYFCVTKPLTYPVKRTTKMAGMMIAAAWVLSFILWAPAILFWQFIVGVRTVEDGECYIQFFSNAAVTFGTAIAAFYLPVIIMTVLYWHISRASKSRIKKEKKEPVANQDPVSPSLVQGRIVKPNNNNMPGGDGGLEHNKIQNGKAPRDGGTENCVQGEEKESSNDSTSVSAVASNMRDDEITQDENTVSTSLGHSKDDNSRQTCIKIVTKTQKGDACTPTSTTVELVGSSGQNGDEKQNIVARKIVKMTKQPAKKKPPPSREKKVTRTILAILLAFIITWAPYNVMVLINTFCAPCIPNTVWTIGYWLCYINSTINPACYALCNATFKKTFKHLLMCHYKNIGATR
Summary of the method: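 Male ICR mice given test compound subcutaneously. Rectal temperature taken by thermoprobe before dosing and 30 min after. ED for a 2 °C fall was found by starting at 30 mg/kg and lowering each dose to one-third of the previous until no drop over 2 °C was seen. 3-6 mice per dose group.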

[6] = target: T4, Muscarinic acetylcholine receptor M2 (Rattus norvegicus, UniProt P10980); assay: Compound tested in vitro for displacement of [3H]quinuclidinyl benzilate from rat cerebellum membrane expressing muscarinic M2 receptor; format: tissue-based
T4 sequence (P10980 whole entry): T3 sequence (whole entry) with G270V, K316R, R321K, T331A, A336V
Summary of the method: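 Male Wistar rat cerebellum homogenised in 0.32 M sucrose, spun at 900g then 11500g (4 °C), pellet washed in 5 mM Tris-HCl pH 7.4, stored -80 °C. Incubation in 50 mM Na+/K+ phosphate pH 7.4 with 0.06 nM [3H]QNB and 150 μg protein, 60 min at 25 °C. Nonspecific binding with 10 μM atropine. Filtration, scintillation counting. Triplicate, single experiment. Logit-log IC50 converted to Ki by Cheng-Prusoff.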

Mus musculus [7] = assay: Dose required to reduce the rectal temperature (hypothermia) by 2 degree Celsius was determined in vivo in mice; format: functional
Summary of the method: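 Rectal temperature of male ICR mice was taken with a thermoprobe before and 30 min after sc dosing. Dosing started at 30 mg/kg and fell by thirds until a drop over 2 °C no longer occurred, giving ED Δ2°C. Each dose group had 3-6 mice.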

[8] = test system: Muscarinic acetylcholine receptors M1 & M2 (Rattus norvegicus); assay: The ratio of Ki for M2 receptor to the Ki for M1 receptor was determined
Rattus norvegicus [9] = assay: Increase in blood pressure of pithed rats after intravenous administration at 0.1 mg/kg; format: functional
Summary of the method: (§1)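 Male Wistar rats (ca. 200–300 g) were ether-anesthetized, tracheally catheterized, pithed with a steel rod and ventilated with room air. Drugs were given iv via the left femoral vein. Arterial pressure was recorded from the left common carotid artery, with body temperature held at 37 °C.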

Mus musculus [10] = assay: Dose producing more than 30 mg of saliva as a total amount was determined in vivo in mice; format: functional
Summary of the method: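 Male ICR mice were dosed sc, and saliva was collected at 15 and 45 min after dosing. ED30mg is the dose giving more than 30 mg total saliva. Dosing started at 30 mg/kg and fell stepwise by thirds. Each dose group had 3-6 mice.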

Rattus norvegicus [11] = assay: Increase in blood pressure of pithed rats after intravenous administration at 3 mg/kg; format: functional
Summary of the method: as §1

[12] = target: T4, Muscarinic acetylcholine receptor M2; assay: Tested against muscarinic M2 receptor by displacement of [3H]quinuclidinyl benzilate from rat cerebellum membrane; format: tissue-based
Summary of the method: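 M2 binding: male Wistar rat cerebellum membranes (150 μg protein) were incubated with 0.06 nM [3H]QNB in 50 mM Na+/K+ phosphate, pH 7.4, for 60 min at 25 °C. Atropine 10 μM defined nonspecific binding. Bound radioactivity was collected by filtration and counted by scintillation. Ki came from logit-log IC50 with Cheng-Prusoff correction; single experiment in triplicate, with 95% confidence intervals.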

SMILES	MED [1]	Ki [2]	inhibition [3]	also measured
CN1CCC2(CC1)OC(=O)N(C)C2=O	> 30 mg/kg	16 µM	–	–
CCN1C(=O)OC2(CCN(CC#CCOC(=O)Nc3cccc(Cl)c3)CC2)C1=O	> 30 mg/kg	> 10 µM	0%	–
CCN1C(=O)OC2(CCN(Cc3ccccc3)CC2)C1=O	–	> 10 µM	2%	–
CN1CCC2(CC1)OC(=S)N(c1ccccc1)C2=O	–	4 µM	–	–
C=CCN1C(=O)OC2(CCN(C)CC2)C1=O	> 30 mg/kg	5.1 µM	–	–
CCN1C(=O)OC2(CCN(C)C2)C1=O (configuration not stated)	> 30 mg/kg	> 10 µM	–	–
COC(=O)CN1C(=O)OC2(CCN(C)CC2)C1=O	–	> 10 µM	40%	–
CCN1C(=O)C2(CCN(C)CC2)OC1=S	–	0.89 µM	–	ED30 (Mus musculus [4]): 30 mg/kg; ED delta [5]: 30 mg/kg; Ki [6]: 4.3 µM
CN1CCC2(CC1)OC(=O)NC2=O	> 30 mg/kg	> 10 µM	0%	–
CN1CCC2(CC1)OC(=O)N(C(C)(C)C)C2=O	–	1.5 µM	–	–
CCN1C(=O)OC2(CCCN(C)C2)C1=O (configuration not stated)	> 30 mg/kg	> 10 µM	–	–
CN1CCC2(CC1)OC(=S)N(C(C)(C)C)C2=O.Cl	–	0.21 µM	–	ED30 (Mus musculus [4]): > 30 mg/kg; ED delta [5]: 30 mg/kg; Ki [6]: 2.1 µM
CCN1C(=O)OC2(CCN(CCCC(=O)OC)CC2)C1=O	30 mg/kg	> 10 µM	0%	–
CN1CCC2(CC1)OC(=O)N(c1cccc(Cl)c1)C2=O	0.3 mg/kg	12 µM	–	–
Br.CCN1C(=O)CC2(CCN(C)CC2)C1=O	0.1 mg/kg	0.46 µM	–	ED delta (Mus musculus [7]): 1 mg/kg; ED30 (Mus musculus [4]): 0.5 mg/kg; Ki [6]: 0.97 µM; M2/M1 Index [8]: 2.1; BP (Rattus norvegicus [9]): 12 mmHg
CN1CCC2(CC1)OC(=O)N(CC(N)=O)C2=O	> 30 mg/kg	> 10 µM	36%	–
COC(=O)CCCN1C(=O)OC2(CCN(C)CC2)C1=O	> 30 mg/kg	6.4 µM	–	–
CN1CCC2(CC1)OC(=O)N(CCN1CCOCC1)C2=O	> 30 mg/kg	> 10 µM	10%	–
CCN1C(=O)OC2(CCNCC2)C1=O.Cl	0.3 mg/kg	7.8 µM	–	ED delta (Mus musculus [7]): >30 mg/kg; ED30 (Mus musculus [10]): > 30 mg/kg
CN1CCC2(CC1)OC(=S)NC2=O	30 mg/kg	> 10 µM	0%	–
CCN1C(=O)OC2(CCN(C)CC2)C1=O.Cl	0.3 mg/kg	5 µM	–	ED delta (Mus musculus [7]): >30 mg/kg; BP (Rattus norvegicus [11]): 24 mmHg; Ki [12]: 7.8 µM; ED30 (Mus musculus [10]): 30 mg/kg; M2/M1 Index [8]: 1.5
